Reference: ChEMBL document CHEMBL1140485, “MexAB-OprM specific efflux pump inhibitors in Pseudomonas aeruginosa. Part 7: highly soluble and in vivo active quaternary ammonium analogue D13-9001, a potential preclinical candidate” (Bioorg Med Chem, 2007)
In brackets after ≈: the same amount, converted by molar mass.

Experiments:
[1] = Aqueous solubility at pH 6.8; format: physicochemical; conditions: buffer
[2] = test system: Pseudomonas aeruginosa; test: Inhibition of Pseudomonas aeruginosa PAM1723 MexAB-OprM assessed as drug level required to decrease MIC of aztreonam
How it was run: (§1)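 P. aeruginosa PAM1723 overexpresses MexAB-OprM, with MexCD-OprJ and MexEF-OprN disrupted. The partner antibiotic's MIC was measured with and without inhibitor by NCCLS broth microdilution in Mueller–Hinton broth. Inoculum was 1 × 10⁶ CFU/mL, incubated 18 h at 37 °C, and growth was read visually. The value is the minimum inhibitor concentration that lowers the partner's MIC 8-fold (MPC₈).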

[3] = test system: Pseudomonas aeruginosa; test: Inhibition of Pseudomonas aeruginosa PAM1723 MexAB-OprM assessed as drug level required to decrease MIC of levofloxacin; how it was run: as §1
[4] = test system: Pseudomonas aeruginosa; test: Inhibition of Pseudomonas aeruginosa PAM1723 MexAB-OprM assessed as drug level required to decrease MIC of levofloxacin in presence of 0.125% HAS; how it was run: as §1
[5] = test system: Mus musculus; test: Toxicity in mouse assessed as lethal effect at 100 mg/kg, iv; format: organism-based; set-up: dose 100 mg/kg, route intravenous; conditions: in vivo
How it was run: (§2)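 Mice received a single intravenous dose at 50 or 100 mg/kg in groups of three. The read-out was the number of deaths per group.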

[6] = test system: Mus musculus; test: Toxicity in mouse assessed as lethal effect at 50 mg/kg, iv; format: organism-based; set-up: dose 50 mg/kg, route intravenous; conditions: in vivo; how it was run: as §2
[7] = test system: Rattus norvegicus; test: Volume of distribution at steady state (0 to infinity) in Sprague-Dawley rat at 1.25 mg/kg, iv; format: ADME, organism-based; set-up: dose 1.25 mg/kg, route intravenous; conditions: in vivo
How it was run: (§3)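 Rats received a 2 h intravenous infusion at 1.25, 5 or 20 mg/kg, given with AZT 1000 mg/kg in 40 mL/kg 0.0005 N NaOH-saline. Blood was drawn at 40, 80 and 120 min into the infusion, then 0.25, 0.5, 1, 2 and 4 h after it ended. Plasma was stored at −20 °C and extracted with MeCN using propranolol as internal standard.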

[8] = AUC (0 to infinity) in Sprague-Dawley rat at 1.25 mg/kg, iv; format: ADME, organism-based; set-up: time infinity, dose 1.25 mg/kg, route intravenous; conditions: plasma
How it was run: (§4)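 Rats (SD) given compound by 2 h intravenous infusion with AZT 1000 mg/kg, in 40 mL/kg 0.0005 N NaOH-saline. Blood sampled at 40, 80 and 120 min into infusion and 0.25, 0.5, 1, 2 and 4 h after its end. Plasma stored at −20 °C, spiked with propranolol internal standard, extracted with MeCN and centrifuged before analysis.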

[9] = AUC (0 to infinity) in cynomolgus monkey at 1 mg/kg, iv; format: ADME, organism-based, Macaca fascicularis; set-up: time infinity, dose 1 mg/kg, route intravenous; conditions: plasma
How it was run: (§5)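 Monkeys given compound alone by 1 h intravenous infusion in 10 mL/kg saline. Plasma prepared and analysed as in the rat study: propranolol internal standard, MeCN extraction, centrifugation.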

[10] = test system: Rattus norvegicus; test: Mean residential time (0 to infinity) in Sprague-Dawley rat at 1.25 mg/kg, iv; format: ADME, organism-based; set-up: dose 1.25 mg/kg, route intravenous; conditions: in vivo; how it was run: as §3
[11] = AUC (0 to infinity) in Sprague-Dawley rat at 20 mg/kg, iv; format: ADME, organism-based; set-up: time infinity, dose 20 mg/kg, route intravenous; conditions: plasma; how it was run: as §4
[12] = Drug level in Sprague-Dawley rat serum at 5 mg/kg, iv after 2 hrs; format: ADME, organism-based; set-up: dose 5 mg/kg, route intravenous; conditions: read-out: Activity; how it was run: as §3
[13] = test system: Rattus norvegicus; test: Half life in Sprague-Dawley rat at 5 mg/kg, iv; format: ADME, organism-based; set-up: dose 5 mg/kg, route intravenous; conditions: in vivo; how it was run: as §3
[14] = Half life in cynomolgus monkey at 1 mg/kg, iv; format: ADME, organism-based, Macaca fascicularis; set-up: dose 1 mg/kg, route intravenous; conditions: in vivo
How it was run: (§6)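 Monkeys received a 1 h intravenous infusion at 1 or 5 mg/kg in 10 mL/kg saline. Plasma was processed as for the rat samples: centrifuged, stored at −20 °C, then MeCN extraction with propranolol internal standard.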

[15] = Volume of distribution at steady state (0 to infinity) in cynomolgus monkey at 5 mg/kg, iv; format: ADME, organism-based, Macaca fascicularis; set-up: dose 5 mg/kg, route intravenous; conditions: in vivo, read-out: Vdss; how it was run: as §6
[16] = test system: Rattus norvegicus; test: Mean residential time (0 to infinity) in Sprague-Dawley rat at 5 mg/kg, iv; format: ADME, organism-based; set-up: dose 5 mg/kg, route intravenous; conditions: in vivo; how it was run: as §3
[17] = Half life in cynomolgus monkey at 5 mg/kg, iv; format: ADME, organism-based, Macaca fascicularis; set-up: dose 5 mg/kg, route intravenous; conditions: in vivo; how it was run: as §6
[18] = Drug level in cynomolgus monkey serum at 5 mg/kg, iv after 1 hr; format: ADME, organism-based, Macaca fascicularis; set-up: dose 5 mg/kg, route intravenous; conditions: read-out: Activity; how it was run: as §6
[19] = AUC (0 to infinity) in Sprague-Dawley rat at 5 mg/kg, iv; format: ADME, organism-based; set-up: time infinity, dose 5 mg/kg, route intravenous; conditions: plasma; how it was run: as §4
[20] = test system: Rattus norvegicus; test: Half life in Sprague-Dawley rat at 20 mg/kg, iv; format: ADME, organism-based; set-up: dose 20 mg/kg, route intravenous; conditions: in vivo; how it was run: as §3
[21] = test system: Rattus norvegicus; test: Half life in Sprague-Dawley rat at 1.25 mg/kg, iv; format: ADME, organism-based; set-up: dose 1.25 mg/kg, route intravenous; conditions: in vivo; how it was run: as §3
[22] = Mean residential time (0 to infinity) in cynomolgus monkey at 1 mg/kg, iv; format: ADME, organism-based, Macaca fascicularis; set-up: dose 1 mg/kg, route intravenous; conditions: in vivo; how it was run: as §6
[23] = Volume of distribution at steady state (0 to infinity) in cynomolgus monkey at 1 mg/kg, iv; format: ADME, organism-based, Macaca fascicularis; set-up: dose 1 mg/kg, route intravenous; conditions: in vivo, read-out: Vdss; how it was run: as §6
[24] = Drug level in Sprague-Dawley rat serum at 1.25 mg/kg, iv after 2 hrs; format: ADME, organism-based; set-up: dose 1.25 mg/kg, route intravenous; conditions: read-out: Activity; how it was run: as §3
[25] = AUC (0 to infinity) in cynomolgus monkey at 5 mg/kg, iv; format: ADME, organism-based, Macaca fascicularis; set-up: time infinity, dose 5 mg/kg, route intravenous; conditions: plasma; how it was run: as §5
[26] = test system: Rattus norvegicus; test: Mean residential time (0 to infinity) in Sprague-Dawley rat at 20 mg/kg, iv; format: ADME, organism-based; set-up: dose 20 mg/kg, route intravenous; conditions: in vivo; how it was run: as §3
[27] = Drug level in cynomolgus monkey serum at 1 mg/kg, iv after 1 hr; format: ADME, organism-based, Macaca fascicularis; set-up: dose 1 mg/kg, route intravenous; conditions: read-out: Activity; how it was run: as §6
[28] = Clearance (0 to infinity) in cynomolgus monkey at 5 mg/kg, iv; format: ADME, organism-based, Macaca fascicularis; set-up: dose 5 mg/kg, route intravenous; conditions: in vivo; how it was run: as §6
[29] = Mean residential time (0 to infinity) in cynomolgus monkey at 5 mg/kg, iv; format: ADME, organism-based, Macaca fascicularis; set-up: dose 5 mg/kg, route intravenous; conditions: in vivo; how it was run: as §6
[30] = Clearance (0 to infinity) in cynomolgus monkey at 1 mg/kg, iv; format: ADME, organism-based, Macaca fascicularis; set-up: dose 1 mg/kg, route intravenous; conditions: in vivo; how it was run: as §6
[31] = test system: Rattus norvegicus; test: Volume of distribution at steady state (0 to infinity) in Sprague-Dawley rat at 5 mg/kg, iv; format: ADME, organism-based; set-up: dose 5 mg/kg, route intravenous; conditions: in vivo; how it was run: as §3
[32] = test system: Rattus norvegicus; test: Volume of distribution at steady state (0 to infinity) in Sprague-Dawley rat at 20 mg/kg, iv; format: ADME, organism-based; set-up: dose 20 mg/kg, route intravenous; conditions: in vivo; how it was run: as §3
[33] = Drug level in Sprague-Dawley rat serum at 20 mg/kg, iv after 2 hrs; format: ADME, organism-based; set-up: dose 20 mg/kg, route intravenous; conditions: read-out: Activity; how it was run: as §3

CC(C)(C)c1csc(NC(=O)c2ccn3c(=O)c(/C=C/c4nnn[nH]4)c(N4CCC[C@H](OC(=O)NCC[N+](C)(C)C)C4)nc3c2)n1
solubility [1]: 547 µg/mL

CC(C)(C)c1csc(NC(=O)c2ccn3c(=O)c(/C=C/c4nnn[nH]4)c(N4CCC[C@@H](OC(N)=O)C4)nc3c2)n1
Activity [2]: < 0.25 µg/mL
solubility [1]: 9.2 µg/mL (≈ 16.3 µM)
Activity [3]: 0.5 µg/mL
Activity [4]: 2 µg/mL

CC(C)(C)c1csc(NC(=O)c2ccn3c(=O)c(/C=C/c4nnn[nH]4)c(N4CCC[C@@H](OC(=O)NCC[N+](C)(C)C)C4)nc3c2)n1
Activity [2]: 2 µg/mL
Activity [3]: 2 µg/mL
Activity [4]: 4 µg/mL

CC(C)(C)c1csc(NC(=O)c2ccn3c(=O)c(/C=C/c4nnn[nH]4)c(N4CCC(OC(=O)NCC[N+](C)(C)CC(=O)[O-])CC4)nc3c2)n1
Activity [2]: 4 µg/mL
solubility [1]: 170 µg/mL (≈ 245 µM)
Activity [3]: 8 µg/mL
Activity [4]: 16 µg/mL

CC(C)(C)c1csc(NC(=O)c2ccn3c(=O)c(/C=C/c4nnn[nH]4)c(N4CCC[C@@H](OC(=O)NCC[N+](C)(C)CC(N)=O)C4)nc3c2)n1
Activity [2]: 4 µg/mL
solubility [1]: 95 µg/mL
Activity [5]: Non-toxic
Activity [3]: 4 µg/mL
Activity [4]: 4 µg/mL

CN(C)CCNC(=O)O[C@@H]1CCCN(c2nc3cc(C(=O)Nc4nc(C(C)(C)C)cs4)ccn3c(=O)c2/C=C/c2nnn[nH]2)C1
Activity [2]: 1 µg/mL
Activity [6]: Non-toxic
Activity [3]: 2 µg/mL
Activity [4]: 4 µg/mL

CC(C)(C)c1csc(NC(=O)c2ccn3c(=O)c(/C=C/c4nnn[nH]4)c(N4CCC[C@@H](OC(=O)NCC[N+](C)(C)CC(=O)[O-])C4)nc3c2)n1
Vdss [7]: 3.049 L/kg
AUC(0-inf) [8]: 486 ng·h/mL
AUC(0-inf) [9]: 1490 ng·h/mL
MRT [10]: 71.16 min
AUC(0-inf) [11]: 14200 ng·h/mL
Activity [2]: 2 µg/mL
solubility [1]: 747 µg/mL (≈ 1080 µM)
concentration at 2 h [12]: 1840 ng/mL
t1/2 [13]: 10.8 min
half-life [14]: 16.8 min
Activity [5]: Non-toxic
Vd [15]: 0.4 L/kg
MRT [16]: 72.54 min
half-life [17]: 24.6 min
Activity [3]: 2 µg/mL
concentration at 1 h [18]: 7640 ng/mL
AUC(0-inf) [19]: 3530 ng·h/mL
Activity [4]: 4 µg/mL
t1/2 [20]: 15 min
t1/2 [21]: 13.8 min
MRT inf [22]: 36.8 min
Vd [23]: 0.414 L/kg
concentration at 2 h [24]: 262 ng/mL
AUC(0-inf) [25]: 7890 ng·h/mL
MRT [26]: 72.9 min
concentration at 1 h [27]: 1220 ng/mL
clearance [28]: 10.7 mL/min/kg
MRT inf [29]: 37.5 min
clearance [30]: 11.2 mL/min/kg
Vdss [31]: 1.712 L/kg
Vdss [32]: 1.71 L/kg
concentration at 2 h [33]: 8040 ng/mL

CC(C)(C)c1csc(NC(=O)c2ccn3c(=O)c(/C=C/c4nnn[nH]4)c(N4CCC[C@@H](CC(=O)NCC[N+](C)(C)CC(=O)[O-])C4)nc3c2)n1
Activity [2]: 4 µg/mL
solubility [1]: 860 µg/mL (≈ 1240 µM)
Activity [3]: 4 µg/mL
Activity [4]: 8 µg/mL

CC(C)(C)c1csc(NC(=O)c2ccn3c(=O)c(/C=C/c4nnn[nH]4)c(N4CCC[C@@H](OC(=O)NCCC[N+](C)(C)CC(=O)[O-])C4)nc3c2)n1
Activity [2]: 2 µg/mL
solubility [1]: 610 µg/mL (≈ 862 µM)
Activity [3]: 4 µg/mL
Activity [4]: 4 µg/mL

CC(C)(C)c1csc(NC(=O)c2ccn3c(=O)c(/C=C/c4nnn[nH]4)c(N4CCC/C(=C\C(=O)NCC[N+](C)(C)CC(=O)[O-])C4)nc3c2)n1
Activity [2]: 8 µg/mL
Activity [1]: Not Active
Activity [3]: 16 µg/mL
Activity [4]: > 16 µg/mL
